Data: publication PMC5652303 (European journal of medicinal chemistry, 2017)
Where “and” joins values, the source holds several entries; their conditions need not be identical. Equal entries are not always repeated.

Tests used:
breast cancer MDA-MB-468 = test: Cytotoxicity towards tumor cells; format: cell-based; conditions: Homo sapiens, MDA-MB-468, 48 h
[1] = test system: ovarian cancer SKOV3 cell; test: Cytotoxicity in SKOV3 cells; format: cell-based; conditions: for IC50: Homo sapiens, SK-OV-3; for Cytotoxicity (initial test): SKOV3 cells
Method in brief: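 Cells grown in RPMI 1640 with 5% FBS and 2 mM L-glutamine, seeded at 5,000–10,000 cells/well in 384-well plates, and left 2–3 h at 37 °C, 5% CO2. Compounds were made as 20 mM DMSO stocks and serially diluted 2-fold ten times, then added at 1:100. After 48 h, viability was read by CellTiter-Glo luminescence after 10 min at room temperature. IC50 came from four-parameter nonlinear regression.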

normal lymphocytes = test: Viability of normal lymphocytes, annexin/PI binding assay; format: cell-based, human; conditions: healthy donors (n=2), 10 µM, 24 hours
Method in brief: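 Lymphocytes were separated from healthy donors' peripheral blood on a Ficoll-hypaque gradient and suspended in RPMI with 10% autologous plasma. After compound exposure, the percentage of viable cells was scored by annexin V/propidium iodide binding.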

[2] = Monomer reaction with H2O2 by NMR analysis; format: physicochemical; conditions: for Disappearance of starting materials: Time of completion / Disappearance of starting materials: kobs / QM formation: Time of completion / QM formation: kobs: DMSO/deuterated phosphate buffer pH 8 (3:2), with H2O2; for Time to completion of reaction with H2O2 (oxidative deboronation): phosphate buffer pH 8 in D2O/DMSO 2:3, SI Figures S14, 15, 17, 18
[3] = Chemical stability of the compounds; format: physicochemical; conditions: for Hydrolysis of the acetate group: NMR, phosphate buffer pH 8 in D2O/DMSO 2:3, before addition of H2O2
49-mer DNA duplex 25 = test: H2O2-induced DNA interstrand cross-link; format: biochemical; conditions: for Kinetics of ICL formation: Time of completion: phosphate buffer pH 8; for ICL formation rate constant relative to 1a: rate constants of Table 1; for DNA ICL cross-linking yield without H2O2: no H2O2, duplex 25, pH 8 phosphate buffer
Method in brief: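 The 32P-labelled strand (0.5 µM) was annealed to 1.5 equiv of complement at 65 °C for 3 min in 10 mM potassium phosphate pH 7 with 100 mM NaCl, then cooled slowly overnight. Duplex, NaCl, potassium phosphate (pH 6–8), H2O2 and compound (100 µM–2 mM, in CH3CN) were incubated 24 h; some runs went 48 h. Reactions were quenched with 90% formamide loading buffer and run on 20% denaturing PAGE with phosphorimaging. Yields were corrected for the no-H2O2 control.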

[4] = test system: H2AX phosphorylation at Ser139; test: DNA damage response: H2AX phosphorylation in CLL lymphocytes, flow cytometry; format: cell-based, human; conditions: 10 µM, 24 hours
Method in brief: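 Lymphocytes were isolated from CLL patients' peripheral blood on a Ficoll-hypaque gradient and held in RPMI with 10% autologous plasma. After compound exposure, cells were washed in PBS, fixed in ice-cold 70% ethanol and stored at −20 °C. They were then permeabilised, stained with FITC anti-H2AX Ser139 antibody, and analysed by flow cytometry.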

[5] = test system: 60 human cancer cell lines; test: NCI DTP in vitro cancer cell screen; format: cell-based; conditions: 10 µM, most of the 60 cell lines
Method in brief: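 NCI DTP screen. Human tumour cell lines were grown in RPMI 1640 with 5% FBS and 2 mM L-glutamine. Cells were plated in 96-well plates at 5,000–40,000 cells/well, set by each line's doubling time, and treated at a single 10 µM dose.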

| SMILES | IC50 [1] | Toxicity to normal lymphocytes (normal lymphocytes) | Disappearance of starting materials: Time of completion [2] | Disappearance of starting materials: kobs [2] | QM formation: Time of completion [2] | QM formation: kobs [2] | Chemical stability [3] | Kinetics of ICL formation: Time of completion (49-mer DNA duplex 25) | Induction of DNA damage response (H2AX phosphorylation) [4] | Cytotoxicity (initial test) [1] | Hydrolysis of the acetate group [3] | DNA ICL cross-linking yield without H2O2 (49-mer DNA duplex 25; 2 mM compound, 37 °C) | other results |
| --- | --- | --- | --- | --- | --- | --- | --- | --- | --- | --- | --- | --- | --- |
| N[C@@H](Cc1ccc(N(CCCl)CCCl)cc1)C(=O)O [Melphalan, melphalan] |  |  |  |  |  |  |  |  |  |  |  |  | IC50 (breast cancer MDA-MB-468): 48.7 µM |
| CC1(C)OB(c2c(CBr)cc(O)cc2CBr)OC1(C)C [5a, 3,5-Bis(bromomethyl)-4-(4,4,5,5-tetramethyl-1,3,2-dioxaborolan-2-yl)phenol] | 3.8 µM | no significant toxicity | 40 min | 61.7 ± 3.2 10^−5 s^−1 | 40 min | 58.3 ± 4.3 10^−5 s^−1 | relatively stable | 300 min | induction of DNA damage response |  |  |  | ICL formation rate constant relative to 1a (49-mer DNA duplex 25): 2–3 times |
| COc1cc(COC(C)=O)c(B2OC(C)(C)C(C)(C)O2)c(COC(C)=O)c1 [2b, (5-Methoxy-2-(4,4,5,5-tetramethyl-1,3,2-dioxaborolan-2-yl)-1,3-phenylene)bis(methylene) diacetate] |  |  | 480 min | 9.1 ± 0.6 10^−5 s^−1 | 480 min |  |  |  |  | not cytotoxic | hydrolyzed prior to addition of H2O2 |  | Time to completion of reaction with H2O2 (oxidative deboronation) [2]: not finished within one hour |
| COc1cc(OC)c(CBr)c(B2OC(C)(C)C(C)(C)O2)c1CBr [3a, 2-(2,6-Bis(bromomethyl)-3,5-dimethoxyphenyl)-4,4,5,5-tetramethyl-1,3,2-dioxaborolane] |  |  |  |  |  |  | not stable and easily decomposed even at 0 °C |  |  |  |  | 17 ± 3% and 17% |  |
| O=C(O)CCCc1ccc(N(CCCl)CCCl)cc1 [Chlorambucil, chlorambucil] |  |  |  |  |  |  |  |  |  |  |  |  | IC50 (breast cancer MDA-MB-468): 34.4 µM |
| CC(=O)OCc1cccc(COC(C)=O)c1B1OC(C)(C)C(C)(C)O1 [1b, (2-(4,4,5,5-Tetramethyl-1,3,2-dioxaborolan-2-yl)-1,3-phenylene)bis(methylene) diacetate] |  |  | 240 min | 19.4 ± 1.2 10^−5 s^−1 | 240 min |  |  |  |  | not cytotoxic | hydrolyzed prior to addition of H2O2 |  |  |
| CC1(C)OB(c2c(CBr)cccc2CBr)OC1(C)C [1a] | 6.3 µM | no significant toxicity | 60 min | 39.0 ± 1.5 10^−5 s^−1 | 60 min | 9.5 ± 0.2 10^−5 s^−1 |  | 600 min | induction of DNA damage response |  |  | 0% |  |
| COc1c(CBr)c(B2OC(C)(C)C(C)(C)O2)c(CBr)c(OC)c1OC [4a, 2-(2,6-Bis(bromomethyl)-3,4,5-trimethoxyphenyl)-4,4,5,5-tetramethyl-1,3,2-dioxaborolane] |  |  |  |  |  |  | more stable than 3a |  |  | not cytotoxic |  | 0% | DNA ICL cross-linking yield with H2O2 (49-mer DNA duplex 25; 2 mM compound, 2 mM H2O2, duplex 25, pH 8 phosphate buffer, 37 °C): 0%; ICL yield after incubation of ICL products at pH 6 (49-mer DNA duplex 25; ICLs generated at pH 6, then incubated at pH 6, 37 °C, 24 h): remained unchanged; ICL yield after incubation of ICL products at pH 8 (49-mer DNA duplex 25; ICLs generated at pH 6, then incubated at pH 8, 37 °C, 24 h): 3.0 ± 0.5%; ICL yield of ICL products generated with 4a at pH 6 (49-mer DNA duplex 25; duplex 25, generated at pH 6, before further incubation): 16.6 ± 1.0%; DNA ICL product formation at pH 7 or higher pH (49-mer DNA duplex 25; with H2O2, pH 7 or higher): not formed |
| CC(=O)OCc1cc(O)cc(COC(C)=O)c1B1OC(C)(C)C(C)(C)O1 [5b, (5-Hydroxy-2-(4,4,5,5-tetramethyl-1,3,2-dioxaborolan-2-yl)-1,3-phenylene)bis(methylene) diacetate] |  |  | 480 min | 8.3 ± 0.5 10^−5 s^−1 | 480 min |  |  |  |  |  | hydrolyzed prior to addition of H2O2 |  | Time to completion of reaction with H2O2 (oxidative deboronation) [2]: not finished within one hour |
| COc1cc(CBr)c(B2OC(C)(C)C(C)(C)O2)c(CBr)c1 [2a, 2-(2,6-Bis(bromomethyl)-4-methoxyphenyl)-4,4,5,5-tetramethyl-1,3,2-dioxaborolane] | 5.2 µM | no significant toxicity | 42 min | 56.7 ± 4.3 10^−5 s^−1 | 50 min | 38.3 ± 2.2 10^−5 s^−1 | chemically stable | 240 min | induction of DNA damage response |  |  |  | Growth percentage of most cell lines, single dose screening [5]: less than 50%; ICL formation rate constant relative to 1a (49-mer DNA duplex 25): 2–3 times |
